From ChEMBL document CHEMBL2331384, “Synthesis, crystal structure and antibacterial activity of new highly functionalized ionic compounds based on the imidazole nucleus” (2013)
Calls of active or inactive are those of the source. No cut-off for these calls is given here.

What was measured:
Pseudomonas aeruginosa [1] = assay: Antimicrobial activity against Pseudomonas aeruginosa ATCC 27853 at 200 ug after overnight incubation by disk-diffusion method; type: functional; details: for zone of inhibition at 200 µg/disc: read-out: DIZ
In short: (§1)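 Bacterial suspension spread over a Mueller–Hinton agar surface. 6 mm paper disks each loaded with 200 µg of compound dissolved in DMSO were placed on the agar. Plates were incubated overnight at 37 °C, and inhibition zone diameters were measured with a ruler in mm.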

Staphylococcus aureus [2] = assay: Antimicrobial activity against Staphylococcus aureus ATTC-25923 at 200 ug after overnight incubation by disk-diffusion method; type: functional; details: for zone of inhibition at 200 µg/disc: read-out: DIZ; in short: as §1
Salmonella typhimurium [3] = assay: Antimicrobial activity against Salmonella typhimurium ATCC 07095 at 200 ug after overnight incubation by disk-diffusion method; type: functional, Salmonella enterica subsp. enterica serovar Typhimurium; details: for zone of inhibition at 200 µg/disc: Salmonella enterica, read-out: DIZ; for diameter of the inhibition zone (DIZ): Salmonella enterica subsp. enterica serovar Typhimurium; in short: as §1
Escherichia coli [4] = assay: Antimicrobial activity against Escherichia coli ATTC-25922 at 200 ug after overnight incubation by disk-diffusion method; type: functional; details: for zone of inhibition at 200 µg/disc: read-out: DIZ; in short: as §1
Salmonella typhimurium [5] = assay: Antimicrobial activity against Salmonella typhimurium ATCC 07095 after 1 day by agar dilution method; type: functional, Salmonella enterica subsp. enterica serovar Typhimurium; details: Salmonella enterica, ATCC 07095, 24 h
In short: (§2)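 Inoculum was an overnight broth culture diluted to about 10^6 cell/mL. MIC (µg/mL) was determined by a standardized agar dilution technique after 1 day of exposure.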

Pseudomonas aeruginosa [6] = assay: Antimicrobial activity against Pseudomonas aeruginosa ATCC 27853 after 1 day by agar dilution method; type: functional; details: ATCC 27853, 24 h; in short: as §2
Staphylococcus aureus [7] = assay: Antimicrobial activity against Staphylococcus aureus ATTC-25923 after 1 day by agar dilution method; type: functional; details: ATTC-25923, 24 h; in short: as §2
Escherichia coli [8] = assay: Antimicrobial activity against Escherichia coli ATTC-25922 after 1 day by agar dilution method; type: functional; details: ATTC-25922, 24 h; in short: as §2
Salmonella typhimurium [9] = assay: Antimicrobial activity against Salmonella typhimurium ATCC 07095 at 100 ug after overnight incubation by disk-diffusion method; type: functional, organism-based; details: Salmonella enterica subsp. enterica serovar Typhimurium
Staphylococcus aureus [10] = assay: Antimicrobial activity against Staphylococcus aureus ATTC-25923 at 100 ug after overnight incubation by disk-diffusion method; type: functional, organism-based
Escherichia coli [11] = assay: Antimicrobial activity against Escherichia coli ATTC-25922 at 100 ug after overnight incubation by disk-diffusion method; type: functional, organism-based

Compound | zone of inhibition at 200 µg/disc (Pseudomonas aeruginosa [1]) [mm] | zone of inhibition at 200 µg/disc (Staphylococcus aureus [2]) [mm] | zone of inhibition at 200 µg/disc (Salmonella typhimurium [3]) [mm] | diameter of the inhibition zone (DIZ) (Escherichia coli [4]) | MIC (Salmonella typhimurium [5]) [µg/mL] | MIC (Pseudomonas aeruginosa [6]) [µg/mL] | MIC (Staphylococcus aureus [7]) [µg/mL] | MIC (Escherichia coli [8]) [µg/mL] | diameter of the inhibition zone (DIZ) (Pseudomonas aeruginosa [1]) | diameter of the inhibition zone (DIZ) (Salmonella typhimurium [3]) | diameter of the inhibition zone (DIZ) (Staphylococcus aureus [2]) | zone of inhibition at 200 µg/disc (Escherichia coli [4]) [mm] | zone of inhibition (Salmonella typhimurium [9]) [mm] | zone of inhibition (Staphylococcus aureus [10]) [mm] | zone of inhibition (Escherichia coli [11]) [mm]
CCOC(=O)C[n+]1c(Br)c(Br)n(C)c1-c1ccccc1.[Br-] | 7 | 9 | 7 | inactive | 25 | 25 | > 250 | 50 |  |  |  |  |  |  | 
CCOC(=O)C[n+]1c(Br)c(Br)n(C)c1C.[Br-] |  | 10 |  | inactive | > 250 | 250 | > 250 | 25 | inactive | inactive |  |  |  |  | 
Cn1c[n+](CC(=O)c2ccccc2)cc1[N+](=O)[O-].[Br-] | 9 |  |  | inactive | 12.5 | 12.5 | > 250 | 12.5 |  | inactive | inactive |  |  |  | 
CCOC(=O)C[n+]1cn(C)c(I)c1I.[Br-] | 9 |  |  | inactive | 50 | 6.2 | 250 | 6.2 |  | inactive | inactive |  |  |  | 
Cc1n(C)c(Br)c(Br)[n+]1CC(=O)c1ccccc1.[Br-] | 9 | 7 | 7 |  | > 250 | 150 | > 250 | 12.5 |  |  |  | 9 |  |  | 
SPIRAMYCIN |  |  |  |  |  |  |  |  |  |  |  |  | 9 | 22 | 9
CCOC(=O)C[n+]1c(Br)c(Br)n(C)c1CO.[Br-] | 7 |  |  |  | > 250 | 25 | > 250 | 150 |  | inactive | inactive | 7 |  |  | 
Cc1n(C)c(I)c(I)[n+]1CC(=O)c1ccccc1.[Br-] | 9 | 15 | 8 |  | 25 | 12.5 | > 250 | 12.5 |  |  |  | 9 |  |  | 
Cn1c(Br)c(Br)[n+](CC(=O)c2ccccc2)c1CO.[Br-] | 9 | 7 |  |  | > 250 | 50 | > 250 | 25 |  | inactive |  | 7 |  |  | 
Cn1c(Br)c(Br)[n+](CC(=O)c2ccccc2)c1-c1ccccc1.[Br-] | 8 | 12 | 7 |  | 150 | 50 | 250 | 50 |  |  |  | 9 |  |  | 
CCOC(=O)C[n+]1c(I)c(I)n(C)c1C.[Br-] | 9 |  |  | inactive | > 250 | 25 | > 250 | 25 |  | inactive | inactive |  |  |  | 
Cc1n(C)c([N+](=O)[O-])c[n+]1CC(=O)c1ccccc1.[Br-] | 10 | 9 | 7 |  | 50 | > 250 | > 250 | 50 |  |  |  | 9 |  |  | 
Cn1c[n+](CC(=O)c2ccccc2)c(I)c1I.[Br-] | 8 | 15 | 9 |  | 12.5 | 25 | 250 | 25 |  |  |  | 12 |  |  | 
